Measured values taken from ChEMBL document CHEMBL3272177, “Hypolipidemic alkoxybenzoic acids” (1976).

Tests used:
Parameters in all cases: scale not given: the % may be the effect or the level left
Rattus norvegicus [1] = species on record: Rattus norvegicus; assay: Reduction in sterol level in CFE rat […] at 0.025% of diet treated through diet for 6 days relative to control; format: functional, Serum
How it was run: (§1)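 Compound dissolved in methanol-chloroform (1:3 v/v), mixed into ground rat chow at 0.1, 0.05 or 0.025% (w/w), and solvent evaporated; controls received solvent-treated chow. Rats fed ad libitum with water for 6 days, then killed fed and bled. Serum sterols and triglycerides measured by autoanalyzer. Values given as percent of control, mean ± SE; significance by Student's t test.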

Rattus norvegicus [2] = species on record: Rattus norvegicus; assay: Reduction in sterol level in CFE rat […] in serum at 0.1% of diet treated through diet for 6 days relative to control; format: functional; how it was run: as §1
Rattus norvegicus [3] = species on record: Rattus norvegicus; assay: Reduction in triglyceride level in CFE rat […] in serum at 0.1% of diet treated through diet for 6 days relative to control; format: functional; how it was run: as §1
Rattus norvegicus [4] = species on record: Rattus norvegicus; assay: Reduction in triglyceride level in CFE rat […] in serum at 0.05% of diet treated through diet for 6 days relative to control; format: functional; how it was run: as §1
Rattus norvegicus [5] = species on record: Rattus norvegicus; assay: Reduction in triglyceride level in CFE rat […] at 0.025% of diet treated through diet for 6 days relative to control; format: functional, Serum; how it was run: as §1
Rattus norvegicus [6] = species on record: Rattus norvegicus; assay: Reduction in sterol level in CFE rat […] in serum at 0.05% of diet treated through diet for 6 days relative to control; format: functional; how it was run: as §1

Compound: CC(C)CCCC(C)CCCC(C)CCOc1ccc(C(=O)O)cc1 (stereo unspecified)
- Activity (Rattus norvegicus [1]): 81%
- Activity (Rattus norvegicus [2]): 87%
- Activity (Rattus norvegicus [3]): 26%
- Activity (Rattus norvegicus [4]): 72%
- Activity (Rattus norvegicus [5]): 72%
- Activity (Rattus norvegicus [6]): 73%

Compound: C=CCCCCCCCCCOc1ccc(C(=O)O)cc1
- Activity (Rattus norvegicus [1]): 100%
- Activity (Rattus norvegicus [2]): 86%
- Activity (Rattus norvegicus [3]): 60%
- Activity (Rattus norvegicus [4]): 81%
- Activity (Rattus norvegicus [5]): 82%
- Activity (Rattus norvegicus [6]): 99%

Compound: O=C(O)c1ccc(OC2CCCCCCCCCCC2)cc1
- Activity (Rattus norvegicus [1]): 87%
- Activity (Rattus norvegicus [2]): 86%
- Activity (Rattus norvegicus [3]): 87%
- Activity (Rattus norvegicus [4]): 81%
- Activity (Rattus norvegicus [5]): 97%
- Activity (Rattus norvegicus [6]): 94%

Compound: O=C(O)c1ccc(OCCCCCCCCCCCO)cc1
- Activity (Rattus norvegicus [1]): 91%
- Activity (Rattus norvegicus [2]): 113%
- Activity (Rattus norvegicus [3]): 81%
- Activity (Rattus norvegicus [4]): 93%
- Activity (Rattus norvegicus [5]): 83%
- Activity (Rattus norvegicus [6]): 106%

Compound: COCCCCCCCCCCCOc1ccc(C(=O)O)cc1
- Activity (Rattus norvegicus [1]): 79%
- Activity (Rattus norvegicus [2]): 97%
- Activity (Rattus norvegicus [3]): 64%
- Activity (Rattus norvegicus [4]): 53%
- Activity (Rattus norvegicus [5]): 80%
- Activity (Rattus norvegicus [6]): 90%

Compound: CCOCCCCCCCCCCCOc1ccc(C(=O)O)cc1
- Activity (Rattus norvegicus [1]): 103%
- Activity (Rattus norvegicus [2]): 95%
- Activity (Rattus norvegicus [3]): 63%
- Activity (Rattus norvegicus [4]): 73%
- Activity (Rattus norvegicus [5]): 66%
- Activity (Rattus norvegicus [6]): 109%

Compound: CCCCOCCCCCCCCCCCOc1ccc(C(=O)O)cc1
- Activity (Rattus norvegicus [1]): 75%
- Activity (Rattus norvegicus [2]): 97%
- Activity (Rattus norvegicus [3]): 55%
- Activity (Rattus norvegicus [4]): 67%
- Activity (Rattus norvegicus [5]): 74%
- Activity (Rattus norvegicus [6]): 81%

Compound: O=C(O)c1ccc(OCCCCCCCCCCCS)cc1
- Activity (Rattus norvegicus [1]): 44%
- Activity (Rattus norvegicus [2]): 80%
- Activity (Rattus norvegicus [3]): 44%
- Activity (Rattus norvegicus [4]): 47%
- Activity (Rattus norvegicus [5]): 61%
- Activity (Rattus norvegicus [6]): 74%

Compound: O=C(O)c1ccc(OCCCCCCCCCCCCS)cc1
- Activity (Rattus norvegicus [1]): 88%
- Activity (Rattus norvegicus [2]): 79%
- Activity (Rattus norvegicus [3]): 26%
- Activity (Rattus norvegicus [4]): 46%
- Activity (Rattus norvegicus [5]): 61%
- Activity (Rattus norvegicus [6]): 81%

Compound: O=C(O)c1ccc(OCCCCCCCCCCCCCCCS)cc1
- Activity (Rattus norvegicus [1]): 100%
- Activity (Rattus norvegicus [2]): 82%
- Activity (Rattus norvegicus [3]): 40%
- Activity (Rattus norvegicus [4]): 42%
- Activity (Rattus norvegicus [5]): 56%
- Activity (Rattus norvegicus [6]): 81%

Compound: O=C(O)c1ccc(OCCCCCCCCCCCCCCCCS)cc1
- Activity (Rattus norvegicus [1]): 82%
- Activity (Rattus norvegicus [2]): 83%
- Activity (Rattus norvegicus [3]): 37%
- Activity (Rattus norvegicus [4]): 35%
- Activity (Rattus norvegicus [5]): 51%
- Activity (Rattus norvegicus [6]): 82%

Compound: CCSCCCCCCCCCCCOc1ccc(C(=O)O)cc1
- Activity (Rattus norvegicus [1]): 74%
- Activity (Rattus norvegicus [2]): 76%
- Activity (Rattus norvegicus [3]): 48%
- Activity (Rattus norvegicus [4]): 56%
- Activity (Rattus norvegicus [5]): 60%
- Activity (Rattus norvegicus [6]): 70%

Compound: CCSCCCCCCCCCCCCCCCCOc1ccc(C(=O)O)cc1
- Activity (Rattus norvegicus [1]): 89%
- Activity (Rattus norvegicus [2]): 90%
- Activity (Rattus norvegicus [3]): 45%
- Activity (Rattus norvegicus [4]): 48%
- Activity (Rattus norvegicus [5]): 59%
- Activity (Rattus norvegicus [6]): 88%

Compound: CCCSCCCCCCCCCCCOc1ccc(C(=O)O)cc1
- Activity (Rattus norvegicus [1]): 96%
- Activity (Rattus norvegicus [2]): 86%
- Activity (Rattus norvegicus [3]): 42%
- Activity (Rattus norvegicus [4]): 43%
- Activity (Rattus norvegicus [5]): 61%
- Activity (Rattus norvegicus [6]): 94%

Compound: CCCCSCCCCCCCCCCCOc1ccc(C(=O)O)cc1
- Activity (Rattus norvegicus [1]): 70%
- Activity (Rattus norvegicus [2]): 76%
- Activity (Rattus norvegicus [3]): 60%
- Activity (Rattus norvegicus [4]): 53%
- Activity (Rattus norvegicus [5]): 60%
- Activity (Rattus norvegicus [6]): 76%

Compound: O=C(O)c1ccc(OCCCCCCCCCCCSCc2ccccc2)cc1
- Activity (Rattus norvegicus [1]): 88%
- Activity (Rattus norvegicus [2]): 77%
- Activity (Rattus norvegicus [3]): 41%
- Activity (Rattus norvegicus [4]): 55%
- Activity (Rattus norvegicus [5]): 71%
- Activity (Rattus norvegicus [6]): 75%

Compound: O=C(O)c1ccc(OCCCCCCCCCCCCCCCSCc2ccccc2)cc1
- Activity (Rattus norvegicus [1]): 109%
- Activity (Rattus norvegicus [2]): 82%
- Activity (Rattus norvegicus [3]): 37%
- Activity (Rattus norvegicus [4]): 50%
- Activity (Rattus norvegicus [5]): 70%
- Activity (Rattus norvegicus [6]): 101%

Compound: CCCC[S+]([O-])CCCCCCCCCCCOc1ccc(C(=O)O)cc1 (stereo unspecified)
- Activity (Rattus norvegicus [1]): 102%
- Activity (Rattus norvegicus [2]): 102%
- Activity (Rattus norvegicus [3]): 44%
- Activity (Rattus norvegicus [4]): 54%
- Activity (Rattus norvegicus [5]): 83%
- Activity (Rattus norvegicus [6]): 97%

Compound: CC[S+]([O-])CCCCCCCCCCCCCCCCOc1ccc(C(=O)O)cc1 (stereo unspecified)
- Activity (Rattus norvegicus [1]): 89%
- Activity (Rattus norvegicus [2]): 94%
- Activity (Rattus norvegicus [3]): 55%
- Activity (Rattus norvegicus [4]): 80%
- Activity (Rattus norvegicus [5]): 87%
- Activity (Rattus norvegicus [6]): 81%

Compound: CCCCS(=O)(=O)CCCCCCCCCCCOc1ccc(C(=O)O)cc1
- Activity (Rattus norvegicus [1]): 91%
- Activity (Rattus norvegicus [2]): 94%
- Activity (Rattus norvegicus [3]): 57%
- Activity (Rattus norvegicus [4]): 69%
- Activity (Rattus norvegicus [5]): 81%
- Activity (Rattus norvegicus [6]): 95%

Compound: CCS(=O)(=O)CCCCCCCCCCCCCCCCOc1ccc(C(=O)O)cc1
- Activity (Rattus norvegicus [1]): 90%
- Activity (Rattus norvegicus [2]): 89%
- Activity (Rattus norvegicus [3]): 60%
- Activity (Rattus norvegicus [4]): 61%
- Activity (Rattus norvegicus [5]): 70%
- Activity (Rattus norvegicus [6]): 83%
